{"source": "ChEMBL document CHEMBL1141860", "about": "“Synthesis and monoamine transporter affinity of 3-aryl substituted trop-2-enes” (Bioorg Med Chem Lett, 2005)", "key": {"[1]": {"target": "Sodium-dependent dopamine transporter (Homo sapiens, UniProt Q01959)", "sequence (Q01959 whole entry)": "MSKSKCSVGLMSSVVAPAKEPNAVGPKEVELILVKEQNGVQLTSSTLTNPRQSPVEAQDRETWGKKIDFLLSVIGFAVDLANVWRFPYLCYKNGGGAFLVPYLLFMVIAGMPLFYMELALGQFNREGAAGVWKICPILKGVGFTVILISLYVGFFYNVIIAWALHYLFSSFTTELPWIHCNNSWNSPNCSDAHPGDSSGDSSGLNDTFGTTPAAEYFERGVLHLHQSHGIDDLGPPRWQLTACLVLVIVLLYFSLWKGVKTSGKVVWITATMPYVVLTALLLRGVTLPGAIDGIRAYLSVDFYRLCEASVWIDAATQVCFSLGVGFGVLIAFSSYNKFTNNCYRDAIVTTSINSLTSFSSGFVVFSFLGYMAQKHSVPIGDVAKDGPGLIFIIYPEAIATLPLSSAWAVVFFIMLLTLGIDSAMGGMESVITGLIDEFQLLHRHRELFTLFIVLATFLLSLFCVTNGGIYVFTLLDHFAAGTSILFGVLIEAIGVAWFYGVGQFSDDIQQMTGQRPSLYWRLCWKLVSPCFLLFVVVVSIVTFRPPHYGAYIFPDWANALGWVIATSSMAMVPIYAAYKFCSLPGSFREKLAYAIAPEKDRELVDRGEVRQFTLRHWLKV", "assay": "Displacement of [3H]WIN-35428 from human DAT"}, "[2]": {"target": "Sodium-dependent noradrenaline transporter (Homo sapiens, UniProt P23975)", "sequence (P23975 whole entry)": "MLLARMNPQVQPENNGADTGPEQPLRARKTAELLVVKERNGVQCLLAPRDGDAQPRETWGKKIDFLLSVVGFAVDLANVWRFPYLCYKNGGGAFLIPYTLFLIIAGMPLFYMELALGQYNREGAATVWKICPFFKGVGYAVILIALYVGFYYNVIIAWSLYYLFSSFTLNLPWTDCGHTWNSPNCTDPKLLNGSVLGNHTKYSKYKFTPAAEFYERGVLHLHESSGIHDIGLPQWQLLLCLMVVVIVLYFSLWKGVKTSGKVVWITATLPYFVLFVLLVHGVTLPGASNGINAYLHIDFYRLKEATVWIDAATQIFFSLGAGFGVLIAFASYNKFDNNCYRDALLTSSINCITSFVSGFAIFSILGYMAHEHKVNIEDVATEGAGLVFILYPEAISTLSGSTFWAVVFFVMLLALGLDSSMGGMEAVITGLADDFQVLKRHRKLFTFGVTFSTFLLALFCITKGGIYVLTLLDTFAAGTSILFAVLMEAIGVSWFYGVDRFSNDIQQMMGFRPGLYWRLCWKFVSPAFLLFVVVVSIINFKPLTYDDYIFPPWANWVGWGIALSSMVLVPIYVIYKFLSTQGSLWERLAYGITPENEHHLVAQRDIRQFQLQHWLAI", "assay": "Displacement of [3H]nisoxetine from human NET", "outline": "(§1)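 Competitive radioligand binding at human transporters. The tritiated standard ligand matched each transporter: WIN-35,428 for DAT, citalopram for SERT, and nisoxetine for NET.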"}, "[3]": {"target": "Sodium-dependent serotonin transporter (Homo sapiens, UniProt P31645)", "sequence (P31645 whole entry)": "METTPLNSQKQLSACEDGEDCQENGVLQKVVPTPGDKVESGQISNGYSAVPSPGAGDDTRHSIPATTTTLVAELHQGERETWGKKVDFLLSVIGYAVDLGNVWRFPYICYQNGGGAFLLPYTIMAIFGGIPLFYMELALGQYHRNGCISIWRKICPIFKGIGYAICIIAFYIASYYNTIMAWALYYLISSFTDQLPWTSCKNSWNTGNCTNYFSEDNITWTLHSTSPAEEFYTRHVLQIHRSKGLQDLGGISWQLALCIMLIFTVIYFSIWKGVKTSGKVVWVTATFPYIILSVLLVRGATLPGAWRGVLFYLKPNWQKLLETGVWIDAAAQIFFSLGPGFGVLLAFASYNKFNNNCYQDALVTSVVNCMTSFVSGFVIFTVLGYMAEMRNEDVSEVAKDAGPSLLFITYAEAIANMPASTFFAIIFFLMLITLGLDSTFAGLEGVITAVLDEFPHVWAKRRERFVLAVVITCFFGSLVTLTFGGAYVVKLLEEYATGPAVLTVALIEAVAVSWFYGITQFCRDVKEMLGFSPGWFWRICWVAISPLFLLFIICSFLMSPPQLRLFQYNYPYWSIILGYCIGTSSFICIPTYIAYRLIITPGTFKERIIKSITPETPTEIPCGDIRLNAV", "assay": "Displacement of [3H]Citalopram from human SERT", "outline": "as §1"}, "[4]": {"target": "Serotonin and norepinephrine transporters (SERT/NET) (Homo sapiens) (UniProt P31645+P23975)", "sequence (P23975 whole entry, looked up)": "as the sequence (P23975 whole entry) above", "sequence (P31645 whole entry, looked up)": "as the sequence (P31645 whole entry) above", "assay": "Selectivity for human SERT over human NET", "type": "protein assay"}, "[5]": {"target": "Monoamine transporters; Norepinephrine & dopamine (Homo sapiens) (UniProt Q01959+P23975)", "sequence (P23975 whole entry, looked up)": "as the sequence (P23975 whole entry) above", "sequence (Q01959 whole entry, looked up)": "as the sequence (Q01959 whole entry) above", "assay": "Selectivity for human DAT over human NET", "type": "protein assay"}, "[6]": {"target": "Monoamine transporters; serotonin & dopamine (Homo sapiens) (UniProt P31645+Q01959)", "sequence (P31645 whole entry, looked up)": "as the sequence (P31645 whole entry) above", "sequence (Q01959 whole entry, looked up)": "as the sequence (Q01959 whole entry) above", "assay": "Selectivity for human DAT over human SERT", "type": "protein assay"}}, "note": "pIC50: −log10 of the molar value.", "data": [{"smiles": "CN1C2C=C(c3c[nH]c4ccccc34)CC1CC2", "note": "(centres undefined)", "values": [{"measurement": "pIC50", "setting": "[1]", "result": 6.22}, {"measurement": "pIC50", "setting": "[2]", "result": 5.40}, {"measurement": "pIC50", "setting": "[3]", "result": 7.14}, {"measurement": "Ratio IC50", "setting": "[4]", "result": 0.018}, {"measurement": "Ratio IC50", "setting": "[5]", "result": 0.15}, {"measurement": "Ratio IC50", "setting": "[6]", "result": 8.3}]}, {"smiles": "C[N+]1(CCl)C2C=C(c3ccccc3-c3ccccc3)CC1CC2", "note": "(centres undefined)", "values": [{"measurement": "pIC50", "setting": "[1]", "result": 4.17}, {"measurement": "pIC50", "setting": "[2]", "result": 5.69}, {"measurement": "pIC50", "setting": "[3]", "result": 4.79}, {"measurement": "Ratio IC50", "setting": "[4]", "result": 8}, {"measurement": "Ratio IC50", "setting": "[5]", "result": 33.2}, {"measurement": "Ratio IC50", "setting": "[6]", "result": 4.2}]}, {"smiles": "CN1C2C=C(c3ccc4c(c3)Cc3ccccc3-4)CC1CC2", "note": "(centres undefined)", "values": [{"measurement": "pIC50", "setting": "[1]", "result": 6.12}, {"measurement": "pIC50", "setting": "[2]", "result": 5.47}, {"measurement": "pIC50", "setting": "[3]", "result": 7.84}, {"measurement": "Ratio IC50", "setting": "[4]", "result": 0.0043}, {"measurement": "Ratio IC50", "setting": "[5]", "result": 0.23}, {"measurement": "Ratio IC50", "setting": "[6]", "result": 52.2}]}, {"smiles": "CN1C2CCC1CC(O)(C1c3ccccc3-c3ccc(Br)cc31)C2", "note": "(centres undefined)", "values": [{"measurement": "pIC50", "setting": "[1]", "result": 4.77}, {"measurement": "pIC50", "setting": "[2]", "result": 4.20}, {"measurement": "pIC50", "setting": "[3]", "result": 5.59}, {"measurement": "Ratio IC50", "setting": "[4]", "result": 0.041}, {"measurement": "Ratio IC50", "setting": "[5]", "result": 0.27}, {"measurement": "Ratio IC50", "setting": "[6]", "result": 6.5}]}, {"smiles": "CN1C2C=C(c3ccccc3-c3ccccc3)CC1CC2", "note": "(centres undefined)", "values": [{"measurement": "pIC50", "setting": "[2]", "result": 5.19}, {"measurement": "pIC50", "setting": "[3]", "result": 5.77}, {"measurement": "Ratio IC50", "setting": "[4]", "result": 0.27}, {"measurement": "Ratio IC50", "setting": "[5]", "result": 1.44}, {"measurement": "Ratio IC50", "setting": "[6]", "result": 5.4}]}, {"smiles": "CN1C2CCC1CC(O)(c1ccccc1-c1ccccc1)C2", "note": "(centres undefined)", "values": [{"measurement": "pIC50", "setting": "[1]", "result": 5.40}, {"measurement": "pIC50", "setting": "[2]", "result": 4.18}, {"measurement": "pIC50", "setting": "[3]", "result": 5.60}, {"measurement": "Ratio IC50", "setting": "[4]", "result": 0.038}, {"measurement": "Ratio IC50", "setting": "[5]", "result": 0.06}, {"measurement": "Ratio IC50", "setting": "[6]", "result": 1.58}]}, {"smiles": "CN1C2CCC1CC(O)(c1cccc(-c3ccccc3)c1)C2", "note": "(centres undefined)", "values": [{"measurement": "pIC50", "setting": "[1]", "result": 4.66}, {"measurement": "pIC50", "setting": "[2]", "result": 4.38}, {"measurement": "pIC50", "setting": "[3]", "result": 5.42}, {"measurement": "Ratio IC50", "setting": "[4]", "result": 0.091}, {"measurement": "Ratio IC50", "setting": "[5]", "result": 0.53}, {"measurement": "Ratio IC50", "setting": "[6]", "result": 5.81}]}, {"smiles": "CN1C2C=C(C3c4ccccc4-c4ccccc43)CC1CC2", "note": "(centres undefined)", "values": [{"measurement": "pIC50", "setting": "[1]", "result": 5.03}, {"measurement": "pIC50", "setting": "[2]", "result": 4.08}, {"measurement": "pIC50", "setting": "[3]", "result": 6.16}, {"measurement": "Ratio IC50", "setting": "[4]", "result": 0.0083}, {"measurement": "Ratio IC50", "setting": "[5]", "result": 0.113}, {"measurement": "Ratio IC50", "setting": "[6]", "result": 13.6}]}, {"smiles": "CN1C2CCC1CC(O)(C1c3ccccc3-c3ccccc31)C2", "note": "(centres undefined)", "values": [{"measurement": "pIC50", "setting": "[1]", "result": 6.27}, {"measurement": "pIC50", "setting": "[2]", "result": 3.80}, {"measurement": "pIC50", "setting": "[3]", "result": 4.45}, {"measurement": "Ratio IC50", "setting": "[4]", "result": 0.22}, {"measurement": "Ratio IC50", "setting": "[5]", "result": 0.0034}, {"measurement": "Ratio IC50", "setting": "[6]", "result": 0.015}]}, {"smiles": "CN1C2C=C(c3cccc(-c4ccccc4)c3)CC1CC2", "note": "(centres undefined)", "values": [{"measurement": "pIC50", "setting": "[1]", "result": 5.14}, {"measurement": "pIC50", "setting": "[2]", "result": 4.64}, {"measurement": "pIC50", "setting": "[3]", "result": 6.17}, {"measurement": "Ratio IC50", "setting": "[4]", "result": 0.029}, {"measurement": "Ratio IC50", "setting": "[5]", "result": 0.314}, {"measurement": "Ratio IC50", "setting": "[6]", "result": 10.8}]}]}
